Experimental data from ChEMBL document CHEMBL1125337, “Synthesis and antibacterial activity of a series of basic amides of teicoplanin and deglucoteicoplanin with polyamines” (J Med Chem, 1992).
Values after ≈ are worked out from the molar mass of the structure shown.

Legend:
[1] = Association constant determined at pH 9; Value ranges from 5E4-7.5E4; format: ADME
[2] = test system: Enterococcus faecalis; test: Minimum inhibitory concentration against Enterococcus faecalis ATCC 7080; format: functional
In short: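 Microbroth dilution MIC (µg/mL), final inoculum 10^4 cfu/mL, incubated 24 h at 37 °C in air.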

[3] = test system: Escherichia coli; test: Minimum inhibitory concentration against Escherichia coli L 47; format: functional
In short: (§1)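 MIC (µg/mL) by microbroth dilution in Iso-Sensitest broth; final inoculum 10^4 cfu/mL; 24 h at 37 °C in air.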

[4] = test system: Proteus vulgaris; test: Minimum inhibitory concentration against Proteus vulgaris ATCC 881; format: functional; in short: as §1
[5] = test system: Pseudomonas aeruginosa; test: Minimum inhibitory concentration against Pseudomonas aeruginosa ATCC 10145; format: functional; in short: as §1
[6] = test system: Staphylococcus aureus; test: Minimum inhibitory concentration against Staphylococcus aureus L 165; format: functional; in short: as §1
[7] = test system: Streptococcus pyogenes; test: Efficacy of compound administered subcutaneously against Streptococcus pyogenes L 49 Septicemia in mouse; format: functional; conditions: sc
In short: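 Mice were infected intraperitoneally with about 10^5 Strep. pyogenes L 49 cells, about 100 times the 50% lethal dose. Groups of 5–8 mice were treated once right after challenge, by the route stated in the line. ED50 (mg/kg) was derived from percentage survival at each dose on day 7 (Spearman-Kärber).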

[8] = test system: Streptococcus pyogenes; test: Minimum inhibitory concentration of compound was determined against Streptococcus pyogenes L 49 in mouse; format: functional
[9] = test system: Staphylococcus epidermidis; test: Minimum inhibitory concentration against Staphylococcus epidermidis ATCC 12228; format: functional; in short: as §1
[10] = test system: Streptococcus pneumoniae; test: Minimum inhibitory concentration against Streptococcus pneumoniae L 44; format: functional
In short: (§2)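 MIC (µg/mL) by microbroth dilution in Todd-Hewitt broth, final inoculum 10^4 cfu/mL, incubated 24 h at 37 °C in air.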

[11] = test system: Staphylococcus haemolyticus; test: Minimum inhibitory concentration against Staphylococcus haemolyticus L 602; format: functional; in short: as §1
[12] = test system: Streptococcus pyogenes; test: Minimum inhibitory concentration against Streptococcus pyogenes L 49; format: functional; in short: as §2
[13] = Association constant to Ac2-L-Lys-D-Ala-D-Ala determined at pH 9; Value ranges from 5E4-7.5E4
[14] = test system: Escherichia coli; test: Efficacy of compound administered intravenously against Escherichia coli L47 Septicemia in mouse; format: functional; conditions: iv
In short: (§3)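 Mouse septicemia from intraperitoneal injection of about 10^4 cells of E. coli L 47, about 100 times the 50% lethal dose. Groups of five to eight mice each got a single dose immediately after infection, by the route stated in the line. ED50 in mg/kg was calculated from percent survivors at each dose on day 7 (Spearman-Kärber).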

[15] = test system: Escherichia coli; test: Efficacy of compound administered subcutaneously against Escherichia coli L47 Septicemia in mouse; format: functional; conditions: sc; in short: as §3
[16] = species on record: Mus musculus; test: Number of survivors mouse to that of treated with compound; 7 out of 8 survived; format: functional

| Ka [1] [M⁻¹] | MIC [2] [µg/mL] | MIC [3] [µg/mL] | MIC [4] [µg/mL] | MIC [5] [µg/mL] | MIC [6] [µg/mL] | MIC [8] [µg/mL] | MIC [9] [µg/mL] | MIC [10] [µg/mL] | MIC [12] [µg/mL] | Ka [13] [M⁻¹] | Structure (SMILES) | ED50 [7] [mg/kg] | MIC [11] [µg/mL] | ED50 [14] [mg/kg] | ED50 [15] [mg/kg] | Survivors [16] |
| --- | --- | --- | --- | --- | --- | --- | --- | --- | --- | --- | --- | --- | --- | --- | --- | --- |
| 50000 | 0.125 (≈ 0.0953 µM) | 1 (≈ 0.762 µM) | 32 (≈ 24.4 µM) | 8 (≈ 6.1 µM) | 0.063 (≈ 0.048 µM) | 0.13 (≈ 0.0991 µM) | 0.032 (≈ 0.0244 µM) | 0.125 (≈ 0.0953 µM) | 0.063 (≈ 0.048 µM) |  | NCCCNCCCNC(=O)[C@H]1NC(=O)[C@H]2NC(=O)[C@H](NC(=O)[C@@H]3NC(=O)[C@H]4NC(=O)[C@@H](Cc5ccc(c(Cl)c5)Oc5cc3cc(c5O)Oc3ccc(cc3Cl)[C@H]2O)NC(=O)[C@H](N)c2ccc(O)c(c2)Oc2cc(O)cc4c2)c2ccc(O)c(c2)-c2c(O)cc(O)cc21 | 1.65 | 0.125 (≈ 0.0953 µM) |  |  |  |
|  | 0.125 (≈ 0.0904 µM) | 2 (≈ 1.45 µM) | 64 (≈ 46.3 µM) | 8 (≈ 5.78 µM) | 0.063 (≈ 0.0455 µM) | 0.06 (≈ 0.0434 µM) | 0.063 (≈ 0.0455 µM) | 0.125 (≈ 0.0904 µM) | 0.063 (≈ 0.0455 µM) | 75000 | NCCCNCCCCNCCCNC(=O)[C@H]1NC(=O)[C@H]2NC(=O)[C@H](NC(=O)[C@@H]3NC(=O)[C@H]4NC(=O)[C@@H](Cc5ccc(c(Cl)c5)Oc5cc3cc(c5O)Oc3ccc(cc3Cl)[C@H]2O)NC(=O)[C@H](N)c2ccc(O)c(c2)Oc2cc(O)cc4c2)c2ccc(O)c(c2)-c2c(O)cc(O)cc21 | 0.41 | 0.125 (≈ 0.0904 µM) |  |  |  |
|  | 0.125 (≈ 0.0922 µM) | 2 (≈ 1.48 µM) | 64 (≈ 47.2 µM) | 16 (≈ 11.8 µM) | 0.125 (≈ 0.0922 µM) | 0.06 (≈ 0.0443 µM) | 0.063 (≈ 0.0465 µM) | 0.125 (≈ 0.0922 µM) | 0.063 (≈ 0.0465 µM) | 75000 | NCCCNCCNCCCNC(=O)[C@H]1NC(=O)[C@H]2NC(=O)[C@H](NC(=O)[C@@H]3NC(=O)[C@H]4NC(=O)[C@@H](Cc5ccc(c(Cl)c5)Oc5cc3cc(c5O)Oc3ccc(cc3Cl)[C@H]2O)NC(=O)[C@H](N)c2ccc(O)c(c2)Oc2cc(O)cc4c2)c2ccc(O)c(c2)-c2c(O)cc(O)cc21 | 2.87 | 0.125 (≈ 0.0922 µM) |  |  |  |

| Structure (SMILES) | Ka [1] [M⁻¹] | MIC [2] [µg/mL] | MIC [3] [µg/mL] | MIC [4] [µg/mL] | MIC [5] [µg/mL] | MIC [6] [µg/mL] | MIC [8] [µg/mL] | MIC [9] [µg/mL] | MIC [10] [µg/mL] | MIC [12] [µg/mL] | Ka [13] [M⁻¹] | ED50 [7] [mg/kg] | MIC [11] [µg/mL] | ED50 [14] [mg/kg] | ED50 [15] [mg/kg] | Survivors [16] |
| --- | --- | --- | --- | --- | --- | --- | --- | --- | --- | --- | --- | --- | --- | --- | --- | --- |
| NCCCN(CCCN)CCCNC(=O)[C@H]1NC(=O)[C@H]2NC(=O)[C@H](NC(=O)[C@@H]3NC(=O)[C@H]4NC(=O)[C@@H](Cc5ccc(c(Cl)c5)Oc5cc3cc(c5O)Oc3ccc(cc3Cl)[C@H]2O)NC(=O)[C@H](N)c2ccc(O)c(c2)Oc2cc(O)cc4c2)c2ccc(O)c(c2)-c2c(O)cc(O)cc21 |  | 0.125 (≈ 0.0913 µM) | 1 (≈ 0.73 µM) | 128 (≈ 93.5 µM) | 8 (≈ 5.84 µM) | 0.125 (≈ 0.0913 µM) | 0.06 (≈ 0.0438 µM) | 0.008 (≈ 0.00584 µM) | 0.125 (≈ 0.0913 µM) | 0.063 (≈ 0.046 µM) |  | 0.72 | 0.063 (≈ 0.046 µM) | < 40 | 40 | 7 |
